Results published in ChEMBL document CHEMBL1240337, “Identification of proteases that regulate erythrocyte rupture by the malaria parasite Plasmodium falciparum” (Nat Chem Biol, 2008).
Blank lines part the entries; values can stand above or below the compound they belong to. Active and inactive are the calls of the source. The rule behind the calls is not given here.

Experiments:
[1] = molecular target: T1, Probable cathepsin C (Plasmodium falciparum 3D7) (UniProt Q8IIJ9); assay: Inhibition of Plasmodium falciparum 3D7 cathepsin C by fluorescence spectrophotometry
T1 sequence (whole entry): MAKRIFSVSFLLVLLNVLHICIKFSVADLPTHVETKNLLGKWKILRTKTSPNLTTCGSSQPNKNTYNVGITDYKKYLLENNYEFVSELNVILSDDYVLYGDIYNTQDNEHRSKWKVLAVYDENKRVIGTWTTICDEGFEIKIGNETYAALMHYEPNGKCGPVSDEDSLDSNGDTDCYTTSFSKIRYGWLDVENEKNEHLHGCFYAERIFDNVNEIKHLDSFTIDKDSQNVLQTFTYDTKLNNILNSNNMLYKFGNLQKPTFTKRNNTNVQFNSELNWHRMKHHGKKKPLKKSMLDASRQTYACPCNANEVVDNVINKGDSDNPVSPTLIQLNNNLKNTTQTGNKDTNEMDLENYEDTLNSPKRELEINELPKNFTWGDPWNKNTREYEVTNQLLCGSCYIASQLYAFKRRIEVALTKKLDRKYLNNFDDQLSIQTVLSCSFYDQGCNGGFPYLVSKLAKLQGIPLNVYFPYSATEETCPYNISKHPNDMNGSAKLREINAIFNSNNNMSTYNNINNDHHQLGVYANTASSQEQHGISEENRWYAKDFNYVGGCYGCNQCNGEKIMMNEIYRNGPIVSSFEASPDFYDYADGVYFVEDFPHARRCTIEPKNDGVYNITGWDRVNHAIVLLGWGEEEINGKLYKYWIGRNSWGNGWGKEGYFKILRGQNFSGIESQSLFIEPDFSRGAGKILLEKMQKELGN

[2] = molecular target: T2, Preprocathepsin c, putative (Plasmodium falciparum 3D7) (UniProt Q8I0V1); assay: Inhibition of Plasmodium falciparum 3D7 PFL2290w by fluorescence spectrophotometry
T2 sequence (whole entry): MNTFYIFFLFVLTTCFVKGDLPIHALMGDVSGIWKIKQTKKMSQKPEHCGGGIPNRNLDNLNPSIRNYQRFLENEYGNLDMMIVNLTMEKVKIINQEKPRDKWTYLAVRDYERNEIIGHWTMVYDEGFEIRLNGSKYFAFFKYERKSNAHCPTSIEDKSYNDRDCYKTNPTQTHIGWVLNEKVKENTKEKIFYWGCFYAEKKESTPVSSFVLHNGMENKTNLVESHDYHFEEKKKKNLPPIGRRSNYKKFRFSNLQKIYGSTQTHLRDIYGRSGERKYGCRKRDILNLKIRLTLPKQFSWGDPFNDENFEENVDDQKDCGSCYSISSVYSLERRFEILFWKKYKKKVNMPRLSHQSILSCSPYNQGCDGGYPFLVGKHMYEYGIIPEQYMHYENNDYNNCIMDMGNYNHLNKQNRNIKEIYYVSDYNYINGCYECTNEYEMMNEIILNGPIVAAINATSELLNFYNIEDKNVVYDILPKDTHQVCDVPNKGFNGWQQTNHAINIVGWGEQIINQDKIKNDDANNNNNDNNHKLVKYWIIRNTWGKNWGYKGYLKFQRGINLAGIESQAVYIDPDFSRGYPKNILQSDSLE

Plasmodium falciparum [3] = assay: Inhibition of Plasmodium falciparum SUB1-mediated rupture of infected human red blood cells at 50 uM after 24 hrs by propidium iodide staining-based FACS analysis
Method in brief: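 Early schizonts (~36 h post invasion) given 50 µM compound (final) for 24 h at 37 °C, then glutaraldehyde-fixed, Triton-permeabilized and propidium iodide stained. Flow cytometric schizont fraction normalized to DMSO controls.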

Plasmodium falciparum [4] = assay: Displacement of JCP104 from Plasmodium falciparum SUB1 at 50 uM by SDS-PAGE
[5] = molecular target: T3, Protease, putative (Plasmodium falciparum 3D7) (UniProt Q8I1Y2); assay: Inhibition of Plasmodium falciparum 3D7 PFD0230c by fluorescence spectrophotometry
T3 sequence (whole entry): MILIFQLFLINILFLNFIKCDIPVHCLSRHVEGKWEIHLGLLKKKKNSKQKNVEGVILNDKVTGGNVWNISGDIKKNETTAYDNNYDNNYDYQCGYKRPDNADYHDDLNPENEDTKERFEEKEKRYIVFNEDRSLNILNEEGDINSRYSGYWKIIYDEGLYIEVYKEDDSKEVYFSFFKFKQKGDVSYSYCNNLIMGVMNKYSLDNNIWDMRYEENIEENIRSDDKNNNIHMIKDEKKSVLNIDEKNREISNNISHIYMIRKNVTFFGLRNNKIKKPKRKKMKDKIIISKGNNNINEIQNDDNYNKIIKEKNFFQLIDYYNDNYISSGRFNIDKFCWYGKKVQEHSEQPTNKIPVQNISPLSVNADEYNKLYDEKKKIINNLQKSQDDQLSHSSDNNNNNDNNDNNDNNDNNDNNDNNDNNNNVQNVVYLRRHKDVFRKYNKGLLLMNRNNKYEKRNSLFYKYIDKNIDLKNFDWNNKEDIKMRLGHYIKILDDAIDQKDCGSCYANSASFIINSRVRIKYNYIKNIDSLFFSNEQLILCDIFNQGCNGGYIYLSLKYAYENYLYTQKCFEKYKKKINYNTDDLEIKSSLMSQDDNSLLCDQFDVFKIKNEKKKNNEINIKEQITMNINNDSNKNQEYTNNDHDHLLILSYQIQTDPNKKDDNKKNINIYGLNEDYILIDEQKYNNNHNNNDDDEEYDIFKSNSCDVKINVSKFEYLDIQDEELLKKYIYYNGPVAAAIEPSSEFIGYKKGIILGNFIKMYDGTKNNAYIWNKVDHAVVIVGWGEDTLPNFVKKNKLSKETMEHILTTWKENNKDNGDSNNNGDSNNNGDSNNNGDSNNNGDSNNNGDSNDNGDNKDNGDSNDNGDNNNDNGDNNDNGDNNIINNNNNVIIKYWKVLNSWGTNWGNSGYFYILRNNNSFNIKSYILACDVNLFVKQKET

[6] = molecular target: T3, Protease, putative (Plasmodium falciparum 3D7); assay: Inhibition of Plasmodium falciparum 3D7 PFD0230c-mediated rupture of infected human red blood cells after 24 hrs by propidium iodide staining-based FACS analysis
Method in brief: (§1)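 Synchronous early schizonts (~36 h post invasion) exposed to inhibitor for 24 h at 37 °C. Cells fixed in 0.05% glutaraldehyde/PBS overnight at 4 °C, permeabilized with 0.25% Triton X-100 and stained with propidium iodide. Flow cytometry gated ring and schizont populations as fractions of total parasitemia, normalized to averaged DMSO wells. Triplicate runs.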

[7] = molecular target: T3, Protease, putative (Plasmodium falciparum 3D7); assay: Inhibition of Plasmodium falciparum 3D7 PFD0230c-mediated rupture of infected human red blood cells at 10 uM after 24 hrs by giemsa staining
Method in brief: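 Giemsa-stained thin blood films were read from schizonts exposed at 36 h post invasion to 10 µM inhibitor, to assess rupture and morphology.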

[8] = molecular target: T3, Protease, putative (Plasmodium falciparum 3D7); assay: Inhibition of Plasmodium falciparum 3D7 PFD0230c-mediated SERA5 processing at 1 1 to 100 uM after 6 to 8 hrs by SDS-PAGE
Method in brief: (§2)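 Percoll-enriched schizonts (36–40 h post invasion) treated with inhibitor for 6–8 h in serum-free RPMI. Medium run on 8% SDS-PAGE; schizont pellet solubilized in SDS loading buffer. SERA5 detected by western blot with a monoclonal recognizing the P50 product; PfSUB1 detected with antisera.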

Plasmodium falciparum [9] = assay: Inhibition of Plasmodium falciparum SUB1-mediated SERA5 processing at 1 1 to 100 uM after 6 to 8 hrs by SDS-PAGE; method in brief: as §2
[10] = molecular target: T4, Falcipain-3 (Plasmodium falciparum 3D7) (UniProt Q8IIL0); assay: Inhibition of Plasmodium falciparum 3D7 falcipain-3 by fluorescence spectrophotometry
T4 sequence (whole entry): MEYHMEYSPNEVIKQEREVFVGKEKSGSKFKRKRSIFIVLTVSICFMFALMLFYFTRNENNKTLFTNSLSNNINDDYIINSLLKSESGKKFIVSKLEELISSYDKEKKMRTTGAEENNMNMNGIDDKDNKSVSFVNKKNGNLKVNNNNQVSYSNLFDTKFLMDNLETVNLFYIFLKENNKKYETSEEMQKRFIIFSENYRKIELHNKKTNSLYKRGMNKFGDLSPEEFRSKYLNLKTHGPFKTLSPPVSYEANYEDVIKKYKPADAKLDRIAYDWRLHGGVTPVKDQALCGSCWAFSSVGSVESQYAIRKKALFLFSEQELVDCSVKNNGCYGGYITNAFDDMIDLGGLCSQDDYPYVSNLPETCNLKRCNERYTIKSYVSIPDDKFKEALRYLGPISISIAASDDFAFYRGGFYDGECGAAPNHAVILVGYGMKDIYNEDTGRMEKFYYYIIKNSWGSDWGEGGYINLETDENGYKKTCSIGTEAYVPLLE

Plasmodium falciparum [11] = assay: Inhibition of Plasmodium falciparum 3D7 falcipain-2 by fluorescence spectrophotometry
[12] = molecular target: T5, Cysteine proteinase falcipain-1 (Plasmodium falciparum 3D7) (UniProt Q8I6V0); assay: Inhibition of Plasmodium falciparum 3D7 falcipain-1 by fluorescence spectrophotometry
T5 sequence (whole entry): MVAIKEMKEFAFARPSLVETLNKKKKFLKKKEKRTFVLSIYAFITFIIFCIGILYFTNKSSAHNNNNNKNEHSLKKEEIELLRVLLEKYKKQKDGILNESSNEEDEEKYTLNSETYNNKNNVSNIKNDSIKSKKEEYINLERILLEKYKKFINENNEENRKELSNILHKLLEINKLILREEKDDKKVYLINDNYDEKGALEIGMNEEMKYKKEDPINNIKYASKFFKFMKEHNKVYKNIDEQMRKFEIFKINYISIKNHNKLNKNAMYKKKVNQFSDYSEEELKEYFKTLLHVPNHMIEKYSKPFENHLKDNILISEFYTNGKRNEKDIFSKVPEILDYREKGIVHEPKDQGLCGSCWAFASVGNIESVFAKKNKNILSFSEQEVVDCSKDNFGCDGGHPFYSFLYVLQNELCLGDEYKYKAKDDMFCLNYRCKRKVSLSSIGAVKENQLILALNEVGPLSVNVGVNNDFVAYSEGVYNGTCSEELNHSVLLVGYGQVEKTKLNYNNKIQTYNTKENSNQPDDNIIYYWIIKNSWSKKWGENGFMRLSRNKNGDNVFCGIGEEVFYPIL

[13] = molecular target: T3, Protease, putative (Plasmodium falciparum 3D7); assay: Inhibition of Plasmodium falciparum 3D7 PFD0230c-mediated rupture of infected human red blood cells at 1 to 100 uM after 24 hrs by propidium iodide staining-based FACS analysis
Method in brief: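 Schizonts at 36 h post invasion treated in triplicate with 1–100 µM inhibitor for 24 h, then propidium iodide stained and analyzed by flow cytometry. Schizont accumulation is expressed as fold increase over the DMSO control.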

[14] = Cytotoxicity against african green monkey BSC1 cells after 24 hrs by celltiter glo assay; assay type: cell-based; details: chlorocebus aethiops, bsc-1, 24 h
Method in brief: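 BSC-1 African green monkey kidney epithelial cells exposed to compounds; viability read by CellTiter-Glo luminescence.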

Plasmodium falciparum [15] = assay: Antiplasmodial activity against Plasmodium falciparum schizont infected in human erythrocytes assessed as inhibition of ring-stage parasite growth at 1 to 100 uM after 24 by propidium iodide staining-based FACS analysis; assay type: functional, organism-based
Plasmodium falciparum [16] = assay: Antiplasmodial activity against Plasmodium falciparum schizont infected in human erythrocytes assessed as effect on schizont morphology at 1 to 100 uM after 24 by propidium iodide staining-based FACS analysis; assay type: functional, organism-based
Plasmodium falciparum [17] = assay: Antiplasmodial activity against Plasmodium falciparum schizont infected in human erythrocytes assessed as effect on parasite ring-to-schizont morphology at 1 to 100 uM after 24 by propidium iodide staining-based FACS analysis; assay type: functional, organism-based
Plasmodium falciparum [18] = assay: Antiplasmodial activity against Plasmodium falciparum schizont infected in human erythrocytes assessed as blockade of parasite-mediated rupture of erythrocytes after 24 by propidium iodide staining-based FACS analysis; assay type: functional, organism-based; method in brief: as §1
[19] = Inhibition of Plasmodium falciparum SUB1 by fluorescence spectrophotometry
Method in brief: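 Recombinant PfSUB1 cleavage of the fluorogenic peptide substrate pepF1-6R measured over a range of inhibitor concentrations. IC50 taken from the curve fit.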

- inhibition [1]: Active
- inhibition [2]: Active
SMILES: NC(=O)[C@H](Cc1ccc(O)cc1)NC(=O)CCCCCCCCCCS(=O)(=O)/C=C/[C@H](CCc1ccccc1)NC(=O)[C@@H](N)Cc1ccc(O)c([N+](=O)[O-])c1

- Activity (Plasmodium falciparum [3]): Active
- inhibition (Plasmodium falciparum [3]): Active
- Activity (Plasmodium falciparum [4]): Active
SMILES: O=C(CCCC[C@H]1SC[C@H]2NC(=O)N[C@H]21)Nc1ccc2c(Cl)c(OCCc3ccccc3)oc(=O)c2c1

- inhibition [5]: Active
- inhibition [6]: Dose-dependent effect
- inhibition [7]: Active
- inhibition [8]: Active
- inhibition (Plasmodium falciparum [9]): Active
SMILES: N[C@@H](Cc1ccc(O)c([N+](=O)[O-])c1)C(=O)N[C@H](/C=C/S(=O)(=O)c1ccccc1)CCc1ccccc1

- inhibition [1]: Active
- inhibition [10]: inactive
- inhibition [12]: Active
- inhibition [13]: inactive
- inhibition [7]: inactive
- inhibition [8]: Active
- inhibition (Plasmodium falciparum [9]): Active
SMILES: O=C(N[C@H](/C=C/S(=O)(=O)c1ccccc1)CCc1ccccc1)C1CCCN1 (stereo not given in full)
- inhibition (Plasmodium falciparum [11]): inactive

- EC50 (Plasmodium falciparum [18]): 22 µM
- IC50 [19]: 18 µM
- inhibition [8]: Active
- inhibition (Plasmodium falciparum [9]): Active
SMILES: O=C(CCCCCNC(=O)CCCC[C@H]1SC[C@H]2NC(=O)N[C@H]21)NCCCCCC(=O)Nc1ccc2c(Cl)c(OCCc3ccccc3)oc(=O)c2c1
- Activity [14]: Non-toxic
- inhibition (Plasmodium falciparum [15]): Active
- Activity (Plasmodium falciparum [16]): inactive
- Activity (Plasmodium falciparum [17]): inactive

- Activity (Plasmodium falciparum [3]): Active
- inhibition (Plasmodium falciparum [3]): Active
- Activity (Plasmodium falciparum [4]): Active
SMILES: O=C(CCCC[C@H]1SC[C@H]2NC(=O)N[C@H]21)NCCCCCC(=O)Nc1ccc2c(Cl)c(OCCc3ccccc3)oc(=O)c2c1

- inhibition [7]: Active
SMILES: CCOC(=O)[C@H]1O[C@@H]1C(=O)N[C@H](C(=O)NCCc1ccc(O)cc1)[C@@H](C)CC
